Structures are written as SMILES. The list shows a part of the results. The source made the active and inactive calls.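 How the source made its calls: active means triplicate mean inhibition exceeding the hit cutoff computed for the primary STAT1 screen (cut at about 35% in these data); inactive means the rest.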

The record followed here is PubChem BioAssay AID1263 (The Scripps Research Institute Molecular Screening Center, 2008).

This assay can be described thus: blockers of IFN-gamma STAT1 reporter activity – cell-based, HTS, luciferase reporter, confirmation (AID 1263).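 Further: 0% = DMSO with IFN-gamma and 100% = 300 µM nifuroxazide with IFN-gamma.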 Particulars: NIH 3T3 STAT1-luciferase reporter, luminescence, at 5.5 µM, stronger effect = higher value. The method in brief:
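Material: NIH 3T3 STAT1-luciferase reporter cells / Reagent: IFN-gamma at 3.0 ng/mL / Schedule: 1 h compound, 4 h IFN-gamma at 37 °C / Repeats: three replicates / Read-out basis: percent inhibition, DMSO as 0% and nifuroxazide as 100% / Compound: one dose only / Signal: luminescence after luciferase substrate addition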
Regarding `COC(=O)C1=CN(Cc2ccc(OC)c(OC)c2)C=C(C(=O)OC)C1c1cccs1`, the inhibition was 38.3% (active).
Take `C[C@@H]1C[C@@H]2O[C@H]2/C=C\C=C\C(=O)Cc2c(Cl)c(O)cc(O)c2C(=O)O1`: the inhibition is 61% (active).
For `CCOC(=O)N1CCN(C(=O)CSc2nnc(-c3c[nH]c4ccccc34)n2CCOC)CC1` the value was 33.9% (inactive); for `COc1ccc(C2CC(c3cccs3)=NN2c2nc(C)c(C(C)=O)s2)cc1OC` (stereo not given), 20.8% (inactive); for `Cc1ccc(C2=Nc3c(ccc4ccccc34)C(c3ccncc3)=NN2)cc1`, 60.4% (active).
On to `O=C(CCl)N(Cc1cccc([N+](=O)[O-])c1)c1cccc(Cl)c1`, for which the inhibition is 33.3% (inactive).
As to `NS(=O)(=O)c1cccc(NC(=O)CSc2nc3ccccc3n2-c2ccccc2)c1`, the inhibition was 31.4% (inactive).
With `COc1ccc(C(=O)Nc2ccccc2C(=O)N/N=C/c2ccccc2OC)cc1` the figure was 0.25% (inactive).
`CCOC(=O)C(=CNc1cccc(C)n1)C(=O)OCC`: the inhibition is 32.5% (inactive).
For `CCOC(=O)N1CCN(C(=O)C2CCN(c3ncnc4c3sc3cccc(F)c34)CC2)CC1` the value was 41.5% (active).
